Assay results reported in BindingDB's records for doi:10.1021/acsmedchemlett.8b00442 (University of Helsinki, 2018).

Target: T1, Phosphatidylserine lipase ABHD16A (Homo sapiens, UniProt O95870)
T1 sequence (O95870 whole entry): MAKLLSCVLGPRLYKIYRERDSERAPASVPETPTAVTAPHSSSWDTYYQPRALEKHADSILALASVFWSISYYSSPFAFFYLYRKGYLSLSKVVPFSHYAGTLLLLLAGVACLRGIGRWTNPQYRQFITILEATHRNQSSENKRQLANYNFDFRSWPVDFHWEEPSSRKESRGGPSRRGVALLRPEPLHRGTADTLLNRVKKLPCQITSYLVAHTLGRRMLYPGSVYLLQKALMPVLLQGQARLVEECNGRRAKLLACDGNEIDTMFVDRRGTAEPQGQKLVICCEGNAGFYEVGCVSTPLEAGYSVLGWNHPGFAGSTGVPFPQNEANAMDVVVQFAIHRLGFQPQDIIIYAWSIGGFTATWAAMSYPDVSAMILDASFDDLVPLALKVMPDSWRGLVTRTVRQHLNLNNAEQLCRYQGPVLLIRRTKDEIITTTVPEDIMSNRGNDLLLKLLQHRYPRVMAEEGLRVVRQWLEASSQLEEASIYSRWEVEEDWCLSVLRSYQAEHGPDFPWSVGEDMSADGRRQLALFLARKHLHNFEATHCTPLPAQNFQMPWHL
Assay: Inhibition of ABHD16A (unknown origin)
Procedure, shortened: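 Lysates of HEK293 cells transiently overexpressing human ABHD16A were pretreated for 30 min with DMSO (control) or inhibitor. 1-LG substrate (25 µM final) was then added, and liberated glycerol was measured. Screening was at 10 µM as % control activity (n=2-3). Dose-response used 0.1-100 µM, duplicate wells from two independent experiments, giving IC50.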

In the case of `COc1nn(-c2ccc(F)cc2)c(=O)o1`, the IC50 is reported as 32 nM.
